From paper PMC2828537 (Pflugers Archiv : European journal of physiology, 2009)

Legend:
Type in all cases: cell-based
[1] = tested on: HEK293 cells; experiment: Fluo4 [Ca2+]i assay in parental HEK293 cells; settings: 300 µM
Summary of the method: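 Wild-type HEK293 cells in DMEM (4.5 mg/ml glucose, 10% heat-inactivated FBS, penicillin/streptomycin), plated on polyornithine-treated wells for 14–18 hrs. Loaded with Fluo4-AM (2 µM, 60 min, 37°C) in ECS with 2 mM probenecid, then washed. Test compound was given robotically at 300 µM final. Fluorescence was read on a plate reader at ex 494/em 525 nm, 0.67 Hz, 20–25°C.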

[2] = biological target: T1, human TRPA1 endogenously expressed in WI-38 fibroblasts (Homo sapiens, UniProt O75762); experiment: Fluo4 [Ca2+]i assay in WI-38 fibroblasts
T1 sequence (O75762 whole entry): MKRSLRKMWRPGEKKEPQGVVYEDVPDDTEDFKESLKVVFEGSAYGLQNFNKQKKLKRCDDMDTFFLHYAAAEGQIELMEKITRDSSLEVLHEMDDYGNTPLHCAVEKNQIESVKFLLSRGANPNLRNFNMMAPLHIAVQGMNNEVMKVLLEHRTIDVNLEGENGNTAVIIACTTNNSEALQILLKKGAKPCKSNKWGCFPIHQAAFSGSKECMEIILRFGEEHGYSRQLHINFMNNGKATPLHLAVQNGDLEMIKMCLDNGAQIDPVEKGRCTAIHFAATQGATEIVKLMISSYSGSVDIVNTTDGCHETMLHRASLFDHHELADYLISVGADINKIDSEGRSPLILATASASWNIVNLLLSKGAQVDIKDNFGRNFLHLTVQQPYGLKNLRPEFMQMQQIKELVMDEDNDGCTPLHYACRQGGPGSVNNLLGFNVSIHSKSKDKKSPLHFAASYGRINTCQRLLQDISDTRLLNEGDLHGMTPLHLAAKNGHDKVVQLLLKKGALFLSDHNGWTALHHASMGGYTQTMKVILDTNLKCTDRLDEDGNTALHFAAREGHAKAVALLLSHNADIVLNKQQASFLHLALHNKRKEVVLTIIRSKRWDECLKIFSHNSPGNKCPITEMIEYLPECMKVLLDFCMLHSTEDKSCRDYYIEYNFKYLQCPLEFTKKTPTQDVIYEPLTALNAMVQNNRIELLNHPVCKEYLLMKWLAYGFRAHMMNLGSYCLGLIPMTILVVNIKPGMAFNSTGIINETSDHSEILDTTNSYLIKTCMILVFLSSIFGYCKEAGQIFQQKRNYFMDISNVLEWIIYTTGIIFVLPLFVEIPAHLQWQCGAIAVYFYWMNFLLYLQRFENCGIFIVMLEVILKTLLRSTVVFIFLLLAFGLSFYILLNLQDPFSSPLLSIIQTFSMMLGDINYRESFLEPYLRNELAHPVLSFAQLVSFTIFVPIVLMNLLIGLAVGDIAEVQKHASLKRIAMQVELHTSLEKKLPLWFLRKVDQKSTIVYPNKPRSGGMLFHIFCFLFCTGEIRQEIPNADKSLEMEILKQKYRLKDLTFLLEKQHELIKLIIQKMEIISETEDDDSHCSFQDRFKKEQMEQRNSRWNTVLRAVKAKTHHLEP

[3] = biological target: rat TRPA1 (Rattus norvegicus, UniProt Q6RI86); experiment: Two-electrode voltage clamp of Xenopus oocytes expressing rat TRPA1; settings: for response to FFA and AITC together, % of that evoked by FFA alone: 30 µM FFA + 3 µM AITC; for current stimulated by FFA and CA together, % of that evoked by FFA: 30 µM FFA + 3 µM CA; for current with FFA at 14°C, % of that evoked by the same concentration at 22°C / increase of FFA-activated current by raising bath Ca2+ to 10 mM / decrease of FFA-activated current amplitude in BAPTA-injected oocytes: 30 µM FFA; for decrease of FFA-activated current amplitude in BAPTA-injected oocytes / EC50: nominally Ca2+-free bath; for decrease of FFA-activated current amplitude in BAPTA-injected oocytes: BAPTA ~2.5 mM
rat TRPA1, sequence (Q6RI86 whole entry): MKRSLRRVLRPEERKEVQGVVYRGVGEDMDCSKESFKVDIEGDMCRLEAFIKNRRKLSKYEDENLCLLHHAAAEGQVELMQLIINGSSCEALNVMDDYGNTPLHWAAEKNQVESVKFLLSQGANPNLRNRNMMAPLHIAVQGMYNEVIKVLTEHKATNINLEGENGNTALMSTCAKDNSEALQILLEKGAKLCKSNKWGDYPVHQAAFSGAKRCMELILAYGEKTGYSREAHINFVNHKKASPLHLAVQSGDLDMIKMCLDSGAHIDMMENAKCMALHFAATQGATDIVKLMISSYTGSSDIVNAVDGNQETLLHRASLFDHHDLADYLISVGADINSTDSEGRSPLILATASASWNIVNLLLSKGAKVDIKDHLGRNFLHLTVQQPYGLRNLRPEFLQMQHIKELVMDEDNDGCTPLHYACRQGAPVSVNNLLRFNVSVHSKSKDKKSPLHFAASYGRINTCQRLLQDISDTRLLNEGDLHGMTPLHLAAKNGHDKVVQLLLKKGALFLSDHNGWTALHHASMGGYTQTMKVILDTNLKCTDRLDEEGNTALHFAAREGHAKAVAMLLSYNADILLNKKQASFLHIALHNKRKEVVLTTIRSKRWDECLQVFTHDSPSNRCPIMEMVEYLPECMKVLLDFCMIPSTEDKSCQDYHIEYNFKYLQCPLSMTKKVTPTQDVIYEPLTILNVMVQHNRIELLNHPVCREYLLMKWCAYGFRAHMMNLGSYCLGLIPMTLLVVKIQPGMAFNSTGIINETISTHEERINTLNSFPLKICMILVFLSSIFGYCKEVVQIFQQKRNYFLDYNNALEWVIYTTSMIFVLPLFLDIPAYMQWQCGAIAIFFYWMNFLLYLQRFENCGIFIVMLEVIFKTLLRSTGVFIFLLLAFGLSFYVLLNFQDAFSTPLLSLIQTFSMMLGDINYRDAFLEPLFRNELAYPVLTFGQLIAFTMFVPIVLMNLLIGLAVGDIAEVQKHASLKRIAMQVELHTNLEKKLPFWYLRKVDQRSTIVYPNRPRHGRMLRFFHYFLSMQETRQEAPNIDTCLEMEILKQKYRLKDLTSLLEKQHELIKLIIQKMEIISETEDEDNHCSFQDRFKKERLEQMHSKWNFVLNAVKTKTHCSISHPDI

[4] = biological target: murine TRPM8 (Mus musculus, UniProt Q8R4D5); experiment: Fluo4 [Ca2+]i assay in stable HEK293 TRPM8 cell line
murine TRPM8, sequence (Q8R4D5 whole entry): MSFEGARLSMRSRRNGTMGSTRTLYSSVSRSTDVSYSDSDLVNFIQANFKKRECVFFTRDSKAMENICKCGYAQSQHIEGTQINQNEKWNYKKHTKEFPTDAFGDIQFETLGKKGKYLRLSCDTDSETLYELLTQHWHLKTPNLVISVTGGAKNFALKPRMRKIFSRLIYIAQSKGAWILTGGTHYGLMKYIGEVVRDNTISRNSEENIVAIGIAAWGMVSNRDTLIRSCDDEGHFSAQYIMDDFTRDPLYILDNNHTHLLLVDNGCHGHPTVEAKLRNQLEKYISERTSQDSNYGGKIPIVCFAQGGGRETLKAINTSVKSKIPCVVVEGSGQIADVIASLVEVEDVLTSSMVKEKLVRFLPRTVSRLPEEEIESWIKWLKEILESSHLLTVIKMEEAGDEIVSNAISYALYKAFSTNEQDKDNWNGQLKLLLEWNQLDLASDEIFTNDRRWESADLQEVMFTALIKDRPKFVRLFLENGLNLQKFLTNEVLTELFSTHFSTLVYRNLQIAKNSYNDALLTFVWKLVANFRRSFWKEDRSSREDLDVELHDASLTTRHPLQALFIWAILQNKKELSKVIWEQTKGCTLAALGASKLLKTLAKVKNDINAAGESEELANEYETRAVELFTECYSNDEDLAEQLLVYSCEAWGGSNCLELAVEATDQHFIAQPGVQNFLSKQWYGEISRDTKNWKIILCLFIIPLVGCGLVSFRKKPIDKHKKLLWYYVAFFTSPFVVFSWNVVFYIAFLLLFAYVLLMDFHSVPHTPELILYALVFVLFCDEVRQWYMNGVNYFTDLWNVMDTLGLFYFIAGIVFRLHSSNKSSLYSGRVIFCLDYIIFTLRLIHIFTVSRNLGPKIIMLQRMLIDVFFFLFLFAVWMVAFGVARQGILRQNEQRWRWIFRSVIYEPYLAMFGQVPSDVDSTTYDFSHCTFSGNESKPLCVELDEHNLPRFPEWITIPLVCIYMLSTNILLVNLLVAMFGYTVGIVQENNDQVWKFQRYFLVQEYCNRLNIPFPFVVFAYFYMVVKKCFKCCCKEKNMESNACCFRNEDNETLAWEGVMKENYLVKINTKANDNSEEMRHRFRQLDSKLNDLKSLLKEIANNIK
Summary of the method: (§1)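 Stable HEK293 lines expressing murine TRPV3 (clonal) or TRPM8 (polyclonal), selected with 400 µg/ml G418. Seeded at ~100,000 cells/well on polyornithine-treated wells and grown 14–18 hrs. Loaded with 2 µM Fluo4-AM plus 0.05% Pluronic F-127 in ECS (pH 7.4) for 60 min at 37°C, with 2 mM probenecid throughout. Test compound and channel agonist added robotically. Fluorescence read at ex 494/em 525 nm, 0.67 Hz, 20–25°C. Maximal fluorescence change reported, n = 3.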

[5] = biological target: T2, murine TRPV1 (Mus musculus, UniProt Q704Y3); experiment: Two-electrode voltage clamp of Xenopus oocytes expressing murine TRPV1; settings: 100 µM FFA with 100 µM 2APB
T2 sequence (Q704Y3 whole entry): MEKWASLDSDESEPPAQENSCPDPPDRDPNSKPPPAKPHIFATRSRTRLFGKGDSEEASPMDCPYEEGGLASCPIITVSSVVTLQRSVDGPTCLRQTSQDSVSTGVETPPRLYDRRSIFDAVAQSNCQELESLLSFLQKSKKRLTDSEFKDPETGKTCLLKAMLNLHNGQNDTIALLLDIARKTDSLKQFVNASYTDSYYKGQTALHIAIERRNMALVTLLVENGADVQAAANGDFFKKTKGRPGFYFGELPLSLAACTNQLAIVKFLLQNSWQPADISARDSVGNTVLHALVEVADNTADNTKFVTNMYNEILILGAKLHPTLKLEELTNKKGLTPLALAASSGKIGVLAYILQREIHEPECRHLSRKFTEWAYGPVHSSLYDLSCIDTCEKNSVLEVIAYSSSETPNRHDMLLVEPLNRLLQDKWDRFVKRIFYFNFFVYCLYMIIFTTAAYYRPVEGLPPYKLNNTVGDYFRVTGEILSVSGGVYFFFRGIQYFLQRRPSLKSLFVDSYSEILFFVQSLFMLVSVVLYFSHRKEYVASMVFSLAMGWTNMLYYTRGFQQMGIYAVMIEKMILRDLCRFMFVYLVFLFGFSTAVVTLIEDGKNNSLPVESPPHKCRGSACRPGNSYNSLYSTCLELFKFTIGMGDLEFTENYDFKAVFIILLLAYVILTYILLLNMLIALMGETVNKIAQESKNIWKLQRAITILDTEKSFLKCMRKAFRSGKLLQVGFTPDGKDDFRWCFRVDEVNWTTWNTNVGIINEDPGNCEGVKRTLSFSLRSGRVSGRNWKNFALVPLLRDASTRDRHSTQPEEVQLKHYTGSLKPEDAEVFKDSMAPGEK
Summary of the method: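 Collagenase-defolliculated Xenopus oocytes (>1.5 mm) were injected with 5 ng cRNA and kept 2–5 days at 19°C in ND96. Two-electrode clamp used a nominally Ca²⁺-free bath (pH 7.4), holding −20 mV, a 20 ms step to −100 mV, then a 200 ms ramp to +100 mV each second, at 22°C.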

[6] = biological target: T3, murine TRPV3 (Mus musculus, UniProt Q8K424); experiment: Fluo4 [Ca2+]i assay in stable HEK293 TRPV3 cell line
T3 sequence (Q8K424 1-791): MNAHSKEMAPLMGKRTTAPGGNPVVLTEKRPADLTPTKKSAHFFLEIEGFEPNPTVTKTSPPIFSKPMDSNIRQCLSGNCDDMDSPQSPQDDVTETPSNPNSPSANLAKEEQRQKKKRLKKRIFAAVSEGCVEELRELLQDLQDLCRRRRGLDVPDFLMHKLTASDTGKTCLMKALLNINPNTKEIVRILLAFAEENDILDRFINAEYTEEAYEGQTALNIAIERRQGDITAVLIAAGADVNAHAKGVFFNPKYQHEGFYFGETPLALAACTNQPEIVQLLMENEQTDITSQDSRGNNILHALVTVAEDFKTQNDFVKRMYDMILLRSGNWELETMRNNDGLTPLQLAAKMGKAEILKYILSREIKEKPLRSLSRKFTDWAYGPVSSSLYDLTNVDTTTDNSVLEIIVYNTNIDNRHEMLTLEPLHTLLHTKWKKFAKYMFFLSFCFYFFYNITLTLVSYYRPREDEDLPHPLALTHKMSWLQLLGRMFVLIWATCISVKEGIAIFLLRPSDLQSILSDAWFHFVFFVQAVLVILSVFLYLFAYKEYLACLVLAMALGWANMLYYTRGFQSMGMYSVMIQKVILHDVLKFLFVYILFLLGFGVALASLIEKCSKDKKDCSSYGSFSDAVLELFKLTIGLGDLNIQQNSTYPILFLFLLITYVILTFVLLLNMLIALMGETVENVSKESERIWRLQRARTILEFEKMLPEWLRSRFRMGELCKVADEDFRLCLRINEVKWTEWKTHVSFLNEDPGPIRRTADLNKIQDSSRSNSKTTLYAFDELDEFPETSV
Summary of the method: as §1

[7] = biological target: human TRPA1 (Homo sapiens, UniProt O75762); experiment: Fluo4 [Ca2+]i assay in HEK-A1 cells
human TRPA1, sequence (O75762 whole entry): as the sequence (O75762 whole entry) above

[8] = biological target: T2, murine TRPV1; experiment: Fura2 Ca2+ imaging of HEK293 cells transiently expressing TRPV1
Summary of the method: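 Murine TRPV1 (pIRES2EGFP) was transiently expressed in HEK293 cells, which were seeded on polyornithine coverslips one day after transfection. After 16 hrs, cells were loaded with 2 µM Fura2-AM plus 0.05% Pluronic F-127 (60 min, 37°C). Transfected cells were identified by GFP (470 nm). Imaging used 340/380 nm excitation and 510 nm emission at 22°C. Capsaicin and test compound were perfused at final concentration. Maximal Fura2 ratio change reported, n = 3.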

[9] = biological target: human TRPA1 Cys621Ser, Cys641Ser and Cys665Ser triple mutant (Homo sapiens, UniProt O75762, C621S/C641S/C665S); experiment: Currents of human TRPA1 triple cysteine mutant; settings: HH, unpublished results
human TRPA1 Cys621Ser, Cys641Ser and Cys665Ser triple mutant, sequence (O75762 whole entry C621S/C641S/C665S): as the sequence (O75762 whole entry) above, with C621S, C641S, C665S counted along it

[10] = biological target: T1, human TRPA1 endogenously expressed in WI-38 fibroblasts; experiment: Whole-cell recordings of WI-38 cells
Summary of the method: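 WI-38 cells grown in MEM with 10% heat-inactivated FBS and penicillin/streptomycin at 37°C, 5% CO₂. Cells were detached with 0.05% trypsin plus 0.53 mM EDTA in Ca²⁺/Mg²⁺-free HBSS for 5–10 min, held at 37°C, then settled on polyornithine-coated coverslips for 3–5 min before perfusion. Whole-cell voltage clamp was sampled at 5 kHz, with 100 ms ramps from −100 to +100 mV (holding −60 mV) applied every 0.5 s.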

[11] = high concentrations of FFA (30 to 300 µM)

- agonist effect on Fluo4 fluorescence ([Ca2+]i) in WI-38 cells ([2]; 300 µM): increased the Fluo4 fluorescence
- nH (Hill coefficient) ([2]; WI-38 cells): 1.3 ± 0.2
- threshold of activation [3]: about 10 µM
- response to FFA and AITC together, % of that evoked by FFA alone ([3]; +100 mV): 300 ± 52%
- response to FFA and AITC together, % of that evoked by FFA alone ([3]; −100 mV): 350 ± 62%
- current stimulated by FFA and CA together, % of that evoked by FFA ([3]; +100 mV): 223 ± 25%
- current stimulated by FFA and CA together, % of that evoked by FFA ([3]; −100 mV): 234 ± 43%
- current with FFA at 14°C, % of that evoked by the same concentration at 22°C ([3]; +100 mV): 226 ± 86%
- current with FFA at 14°C, % of that evoked by the same concentration at 22°C ([3]; −100 mV): 315 ± 85%
- increase of FFA-activated current by raising bath Ca2+ to 10 mM ([3]; +100 mV): 240 ± 39%
- decrease of FFA-activated current amplitude in BAPTA-injected oocytes ([3]; +100 mV): ~ 44%
- decrease of FFA-activated current amplitude in BAPTA-injected oocytes ([3]; −100 mV): ~ 33%
- increase of FFA-activated current by raising bath Ca2+ to 10 mM ([3]; −100 mV): 309 ± 49%
- Hill co-efficient at +100 mV ([3]; +100 mV): 2.2 ± 0.2
- EC50 ([3]; EC50 for current activation at +100 mV, +100 mV): 78 ± 4 µM
- EC50 ([3]; EC50 for current activation at −100 mV, −100 mV): 147 ± 4 µM
- Hill co-efficient at −100 mV ([3]; −100 mV): 2.2 ± 0.1
- Fluo4 fluorescence change ([4]; 300 µM FFA): slow fluorescence increase
- increase in Fluo4 fluorescence upon application ([4]; FFA from 3.7 to 100 µM): no significant increase
- effect on [Ca2+]i increase elicited by the channel's agonist [4, 11]: inhibited
- suppression of 2APB-activated current ([5]; +100 mV): 57%
- suppression of 2APB-activated current ([5]; −100 mV): 75%
- increase in Fluo4 fluorescence upon application ([6]; FFA from 3.7 to 100 µM): no significant increase
- effect on [Ca2+]i increase elicited by the channel's agonist [6, 11]: inhibited
- EC50 [7]: 57 ± 5 µM
- nH (Hill coefficient) ([7]; HEK-A1 cells): 1.6 ± 0.1
- increase in Fura2 ratio upon application ([8]; FFA from 3.7 to 100 µM): no significant increase
- effect on [Ca2+]i increase elicited by the channel's agonist [8, 11]: inhibited
- concentration-response curve in triple cysteine mutant [9]: right-shifted
- Hill co-efficient at +100 mV ([10]; +100 mV): 1.7 ± 0.2
- EC50 ([10]; EC50 for FFA-evoked whole-cell currents at +100 mV, +100 mV): 44 ± 11 µM
- EC50 ([10]; EC50 for FFA-evoked whole-cell currents at −100 mV, −100 mV): 55 ± 4 µM
- Hill co-efficient at −100 mV ([10]; −100 mV): 2.4 ± 0.1
Compound: O=C(O)c1ccccc1Nc1cccc(C(F)(F)F)c1 [FFA, flufenamic acid]
- effect on Fluo4 fluorescence in HEK293 cells [1]: little effect
